# Measured values taken from PubChem BioAssay.
# Active and inactive are the calls of the source.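 Rule for the calls, unless noted: active = viability at or below 10% of carrier control in both of two separate runs; inconclusive = viability at or below 10% in only one of the two runs; inactive = the rest.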
# What was measured:
# [1] = Her2 expression decrease, cell viability multiplex – SKBR3 breast tumor cells, AlphaScreen, ATP viability, primary screen (AID 461;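 active = Her2 level under about 52% in both replicate screens, with viability over 70% of control, limit read from the data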;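 for Her2 level: lower value means less Her2 protein in the cells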;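 for viability: percent of carrier control wells set as 100% viability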); details: SKBR3 Her2 protein level, 18-24 h, measured here: SKBR3 viability, ATP luminescence, at 10 µM
# [2] = molecular target: Receptor tyrosine-protein kinase erbB-2 (Homo sapiens) (UniProt P04626); test: as above; details: 18-24 h, at 10 µM, stronger effect = lower value
# [3] = reduced viability of SK-BR-3 breast cancer cells – cell-based, 24 h, human, pilot screen (AID 572); details: SK-BR-3 viability, CellTiter-Glo luminescence, at 10 µM, stronger effect = lower value;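 note: compound exposure lasted between 18 and 24 h rather than exactly 24 h; 100% = carrier-treated control wells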
# [4] = HUVEC growth inhibition – cell-based, human, primary screen (AID 575;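 active = viability at or below 30% in both replicate assays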;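 note: 100% = median of untreated cell wells with 0.1% DMSO on each plate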); details: HUVEC proliferation, CellTiter-Glo luminescence, 72 h; at 10 µM; stronger effect = lower value
# Method in brief: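 Material: primary human umbilical vein endothelial cells / Schedule: 72 h exposure, 37 °C, 5% CO2, 30 min RT equilibration / Signal: ATP-based CellTiter-Glo luminescent read / Read-out basis: percent of median DMSO-control luminescence / Control set: 32 DMSO-only cell-control wells (high), 32 MePR drug-control wells (low) per plate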
# [5] = H69AR cell proliferation blockers – human, duplicate replicates, primary screen (AID 580;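 active = viability at or under a set limit in both replicates, limit being median viability minus 3 SD, cut at about 48% in these data, passing the limit was not always enough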;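 note: 100% = mean luminescence of untreated wells and 0% = no signal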); details: H69AR lung tumor cells viability, ATP luminescence, 72 h; at 10 µM; stronger effect = lower value
# [6] = MRP1 drug-resistance reversers in H69AR cells – cell-based, doxorubicin co-treatment, pilot screen (AID 601;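 active = viability loss from added drug above about 55%, and viability with drug at most 40%, in both replicates, limit read from the data, passing the limit was not always enough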); details: CellTiter-Glo, 72 h, at 10 µM; for differential viability (reversal): stronger effect = higher value
# [7] = yeast transport mutant growth inhibition pilot in 384-well plates, post-Golgi transport modulator project (AID 636; in the data active = inhibition above about 31%); details: absorbance 615 nm, about 18 h, stronger effect = higher value
# [8] = growth suppression of yeast trafficking mutant, preliminary HTS, modulators of trafficking downstream of Golgi apparatus project, 1536-format plate, OD 615 nm (AID 637; in the data active = inhibition above about 30%); details: yeast transport mutant growth, absorbance 615 nm, 18 h; stronger effect = higher value
# [9] = H69AR cells + 2 uM doxorubicin, measured here: viability with 2 uM doxorubicin, stronger effect = lower value
# [10] = H69AR cells, compound alone cytotoxicity
# Receptor tyrosine-protein kinase erbB-2 (Homo sapiens), sequence (P04626 whole entry, looked up): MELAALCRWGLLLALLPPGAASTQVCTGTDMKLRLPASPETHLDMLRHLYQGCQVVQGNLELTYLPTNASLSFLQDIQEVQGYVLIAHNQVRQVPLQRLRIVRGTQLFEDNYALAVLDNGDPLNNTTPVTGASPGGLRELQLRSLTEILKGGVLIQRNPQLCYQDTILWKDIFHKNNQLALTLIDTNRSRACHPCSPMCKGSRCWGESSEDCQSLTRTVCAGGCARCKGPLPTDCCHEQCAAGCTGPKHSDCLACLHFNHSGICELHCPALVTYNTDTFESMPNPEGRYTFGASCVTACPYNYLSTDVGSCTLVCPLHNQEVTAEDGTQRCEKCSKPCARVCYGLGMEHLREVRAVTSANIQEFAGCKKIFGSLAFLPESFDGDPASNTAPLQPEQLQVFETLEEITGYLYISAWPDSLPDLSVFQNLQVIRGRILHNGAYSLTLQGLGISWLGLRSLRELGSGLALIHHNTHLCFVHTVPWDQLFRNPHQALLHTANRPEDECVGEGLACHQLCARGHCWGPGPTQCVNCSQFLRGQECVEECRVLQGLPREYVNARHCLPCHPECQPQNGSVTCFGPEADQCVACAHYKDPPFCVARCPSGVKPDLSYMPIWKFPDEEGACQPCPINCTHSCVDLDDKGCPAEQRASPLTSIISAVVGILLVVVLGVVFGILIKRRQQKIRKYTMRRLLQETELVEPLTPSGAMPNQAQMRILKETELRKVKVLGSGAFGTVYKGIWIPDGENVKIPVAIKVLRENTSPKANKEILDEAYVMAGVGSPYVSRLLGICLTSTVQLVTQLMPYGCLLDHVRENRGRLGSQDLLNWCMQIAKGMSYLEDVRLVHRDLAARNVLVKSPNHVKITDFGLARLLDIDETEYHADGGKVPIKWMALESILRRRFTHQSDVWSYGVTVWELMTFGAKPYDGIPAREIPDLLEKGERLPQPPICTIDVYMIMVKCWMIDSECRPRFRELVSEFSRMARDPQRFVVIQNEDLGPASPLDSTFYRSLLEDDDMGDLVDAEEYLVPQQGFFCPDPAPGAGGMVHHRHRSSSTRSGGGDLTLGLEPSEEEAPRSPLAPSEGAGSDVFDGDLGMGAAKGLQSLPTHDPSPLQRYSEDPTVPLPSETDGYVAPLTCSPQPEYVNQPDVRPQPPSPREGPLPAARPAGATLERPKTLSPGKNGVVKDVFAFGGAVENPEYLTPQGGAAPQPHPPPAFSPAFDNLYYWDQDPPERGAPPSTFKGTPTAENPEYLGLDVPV
Structure (SMILES),viability [1] [%],Her2 level [2],viability [3],viability [4],viability [5],differential viability (reversal) ([6]; H69AR cells + 2 uM doxorubicin),"viability [6, 9] [%]","viability [6, 10] [%]",inhibition [7],inhibition [8]
CCOCC(=O)Nc1sc2c(c1C(=O)OCC)CCCC2,89,89.5% (inactive),89% (inactive),54% (inactive),90.5% (inactive),-4.83% (inactive),95.3,90.5,0.13% (inactive),1.64% (inactive)
Cc1cc(C(=O)NCCCc2ccccc2)no1,100,86% (inactive),100% (inactive),91.4% (inactive),107% (inactive),18.6% (inactive),88.7,107,-5% (inactive),-2.83% (inactive)
Cc1cc(NS(=O)(=O)c2ccc(Nc3nc(-c4sc(N)nc4C)cs3)cc2)no1,104,116% (inactive),104% (inactive),75.5% (inactive),98% (inactive),9.14% (inactive),88.8,98,-4.08% (inactive),-4% (inactive)
O=C(O)c1cc2nc(-c3ccc(F)cc3)cc(C(F)(F)F)n2n1,94,118% (inactive),94% (inactive),82% (inactive),93.2% (inactive),4% (inactive),89.2,93.2,-2.24% (inactive),-1% (inactive)
CC(c1ccccc1)N1C(=O)c2ccc(C(=O)NCc3ccco3)cc2C1=O (stereo not given),104,84% (inactive),104% (inactive),93.6% (inactive),95.7% (inactive),5.55% (inactive),90.1,95.7,-3.16% (inactive),-4.92% (inactive)
COc1ccc(CCNC(=O)C2CCN(C(=O)N(C)C)CC2)cc1OC,86.5,117% (inactive),86.5% (inactive),108% (inactive),92.8% (inactive),1.61% (inactive),91.2,92.8,-2.05% (inactive),-4.67% (inactive)
CN1CCN(/C=N/c2sc3c(c2C#N)CCCCC3)CC1,97,96.5% (inactive),97% (inactive),75.9% (inactive),84.2% (inactive),6.14% (inactive),78.1,84.2,0.67% (inactive),-9.52% (inactive)
CC(=O)N(C(C)=O)c1cccc2c(N(C(C)=O)C(C)=O)cccc12,106,94% (inactive),106% (inactive),97.4% (inactive),91.7% (inactive),-2.88% (inactive),94.5,91.7,-4.29% (inactive),-6% (inactive)
CCn1c(=O)n(CC(=O)N(C)Cc2ccccc2)c(=O)c2ccccc21,110,93.5% (inactive),110% (inactive),75.7% (inactive),91.8% (inactive),1.03% (inactive),90.8,91.8,1.18% (inactive),-0.48% (inactive)
CC(=O)c1coc2ccc(OCC(=O)O)cc12,104,90.5% (inactive),104% (inactive),105% (inactive),98% (inactive),5.29% (inactive),92.7,98,-4% (inactive),-4.26% (inactive)
CCOc1cc(C)c(Cl)cc1S(=O)(=O)N(C)C,106,90.5% (inactive),106% (inactive),103% (inactive),95.4% (inactive),8.76% (inactive),86.6,95.4,-3.03% (inactive),-2.1% (inactive)
CC(=O)NC(Cc1ccccc1)C(=O)NC1CCN(C(=O)c2cnccn2)CC1 (stereo not given),122,88% (inactive),122% (inactive),104% (inactive),96.2% (inactive),1.21% (inactive),95,96.2,-4.86% (inactive),8.52% (inactive)
O=C1NC2=C(C(=O)CCC2)C(c2ccc3ncccc3c2)N1 (stereo not given),106,91% (inactive),106% (inactive),115% (inactive),98.4% (inactive),12.6% (inactive),85.8,98.4,-1.64% (inactive),1.9% (inactive)
CCOC(=O)C(C)On1c(SC(C)C(=O)OCC)nc2ccccc2c1=O (stereo not given),131,102% (inactive),131% (inactive),93.4% (inactive),82.1% (inactive),-19.7% (inactive),102,82.1,-3.68% (inactive),-6.61% (inactive)
O=C(OCCCCN1C(=O)c2ccccc2C1=O)c1n[nH]c2ccccc12,92.5,86% (inactive),92.5% (inactive),76.4% (inactive),101% (inactive),6.39% (inactive),94.9,101,-7.67% (inactive),4.29% (inactive)
Cc1sc(NC(=O)CSc2nc(N)n(CC(=O)c3ccccc3)n2)c(C#N)c1C,103,106% (inactive),103% (inactive),103% (inactive),90.4% (inactive),-0.79% (inactive),91.2,90.4,-3.65% (inactive),-6.83% (inactive)

Structure (SMILES),viability [1] [%],Her2 level [2],viability [3],viability [4],viability [5],differential viability (reversal) ([6]; H69AR cells + 2 uM doxorubicin),"viability [6, 9] [%]","viability [6, 10] [%]",inhibition [7],inhibition [8]
CCOC(=O)N1CCN(S(=O)(=O)c2ccc(OCC)c(C)c2)CC1,110,88.5% (inactive),110% (inactive),88.9% (inactive),103% (inactive),17.6% (inactive),85.5,103,-1.95% (inactive),-3.17% (inactive)
O=S(=O)(c1ccc(F)c(Cl)c1)N1CCCC1,100,71% (inactive),100% (inactive),93.9% (inactive),92.2% (inactive),3.06% (inactive),89.2,92.2,-5.68% (inactive),0.16% (inactive)
Cn1cnc2c(N3CCCCC3)nccc21,116,104% (inactive),116% (inactive),87.3% (inactive),90.5% (inactive),-5.21% (inactive),95.7,90.5,-4.16% (inactive),-1.64% (inactive)
COc1ccc2nc(CC(C)(C)CC(=O)O)c[n+]([O-])c2c1,109,95.5% (inactive),109% (inactive),106% (inactive),99.2% (inactive),9.58% (inactive),89.6,99.2,-2.7% (inactive),5.08% (inactive)
CCOC(=O)c1sc(N)c(C(=O)OCC)c1COC(=O)C1CC(=O)N(Cc2ccco2)C1 (stereo not given),91.5,113% (inactive),91.5% (inactive),80.7% (inactive),72.4% (inactive),22.6% (inactive),49.8,72.4,-7.6% (inactive),-8.71% (inactive)
Cc1cccc(N2C(=O)CC(Sc3nc(C)c4c(n3)CCCC4)C2=O)c1 (stereo not given),80.5,128% (inactive),80.5% (inactive),102% (inactive),90.3% (inactive),-0.055% (inactive),90.3,90.3,-0.27% (inactive),27.5% (inactive)
Cc1nc2scc(-c3cccs3)c2c(=O)n1-n1cccc1,92,107% (inactive),92% (inactive),82.3% (inactive),99.3% (inactive),14.4% (inactive),84.8,99.3,-1.79% (inactive),-7.83% (inactive)
COc1cc(OC)nc(NC(=O)CSc2nc3ccccc3o2)n1,87.5,82.5% (inactive),87.5% (inactive),97.7% (inactive),92.4% (inactive),-2.58% (inactive),94.9,92.4,-6.4% (inactive),2.95% (inactive)
COc1cc(-c2nnc(SCC(=O)c3cc(C)n(CC4CCCO4)c3C)o2)cc(OC)c1OC (stereo not given),104,66.5% (inactive),104% (inactive),76.4% (inactive),77.5% (inactive),-2% (inactive),79.5,77.5,-5.95% (inactive),-4.83% (inactive)
COc1ccc(CNC(=O)COC(=O)c2n[nH]c3ccccc23)cc1OC,88,84.5% (inactive),88% (inactive),89.7% (inactive),92.6% (inactive),8.04% (inactive),84.6,92.6,-7.47% (inactive),2.38% (inactive)
O=C1CN=C(Nc2cccc(C(F)(F)F)c2)N1C1CCCC1,97,119% (inactive),97% (inactive),101% (inactive),82.5% (inactive),-15.2% (inactive),97.7,82.5,-3.33% (inactive),-1.8% (inactive)
COc1ccccc1OCc1ccc(C(=O)OCC2CCCO2)o1 (stereo not given),97.5,112% (inactive),97.5% (inactive),106% (inactive),100% (inactive),0.33% (inactive),99.8,100,-5.39% (inactive),-3.27% (inactive)
CCN1CCN(CCCNC(=O)c2cn(CCOC)c(=O)c3c2c2ccccc2n3C)CC1,121,122% (inactive),121% (inactive),96.4% (inactive),97.2% (inactive),6.88% (inactive),90.3,97.2,-2.11% (inactive),-3.82% (inactive)
CC(C)CC(=O)Nc1ccccc1-c1nnn(CC(=O)N2CCOCC2)n1,102,92% (inactive),102% (inactive),87.8% (inactive),86.8% (inactive),-1.72% (inactive),88.5,86.8,-5.87% (inactive),-1.77% (inactive)
COc1ccc(S(=O)(=O)N2CN(Cc3ccco3)c3nc4ccccc4nc32)cc1,101,84.5% (inactive),101% (inactive),99.2% (inactive),102% (inactive),7.69% (inactive),94.2,102,1.82% (inactive),1.11% (inactive)
